Columns and labels:
Assay type in all cases: cell-based
[1] = biological target: T1, Aurora kinase A (Homo sapiens) (UniProt O14965); experiment: Inhibition of AurA in human SKCO1 cells at 1 uM after 4 hrs using biotin labeled FILALKVLFK probe by mass-spectrometric analysis relative to control
T1 sequence (whole entry): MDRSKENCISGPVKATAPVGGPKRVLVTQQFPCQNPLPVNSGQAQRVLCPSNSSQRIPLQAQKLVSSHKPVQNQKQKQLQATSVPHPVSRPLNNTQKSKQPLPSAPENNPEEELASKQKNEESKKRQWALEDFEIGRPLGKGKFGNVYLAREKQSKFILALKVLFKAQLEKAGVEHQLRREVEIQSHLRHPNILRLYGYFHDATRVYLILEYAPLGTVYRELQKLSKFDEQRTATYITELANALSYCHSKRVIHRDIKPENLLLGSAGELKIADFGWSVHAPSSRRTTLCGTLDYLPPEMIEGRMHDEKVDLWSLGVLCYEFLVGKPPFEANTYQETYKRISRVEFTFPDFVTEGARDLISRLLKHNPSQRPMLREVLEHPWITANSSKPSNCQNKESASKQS
Method in brief: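 Live SK-CO-1 cells were treated 4 h with compound at 1 μM or DMSO, then lysed. Lysates were labeled with a lysine-reactive ATP/ADP-biotin probe and analysed by mass spectrometry. Percent inhibition is the loss of probe-dependent recovery of the kinase peptide relative to DMSO.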

[2] = biological target: Tyrosine-protein kinase Fes/Fps (Homo sapiens) (UniProt P07332); experiment: Inhibition of FES in human SKCO1 cells at 1 uM after 4 hrs using biotin labeled LRADNTLVAVKSCR probe by mass-spectrometric analysis relative to control
Chain of Tyrosine-protein kinase Fes/Fps (Homo sapiens) (P07332 whole entry): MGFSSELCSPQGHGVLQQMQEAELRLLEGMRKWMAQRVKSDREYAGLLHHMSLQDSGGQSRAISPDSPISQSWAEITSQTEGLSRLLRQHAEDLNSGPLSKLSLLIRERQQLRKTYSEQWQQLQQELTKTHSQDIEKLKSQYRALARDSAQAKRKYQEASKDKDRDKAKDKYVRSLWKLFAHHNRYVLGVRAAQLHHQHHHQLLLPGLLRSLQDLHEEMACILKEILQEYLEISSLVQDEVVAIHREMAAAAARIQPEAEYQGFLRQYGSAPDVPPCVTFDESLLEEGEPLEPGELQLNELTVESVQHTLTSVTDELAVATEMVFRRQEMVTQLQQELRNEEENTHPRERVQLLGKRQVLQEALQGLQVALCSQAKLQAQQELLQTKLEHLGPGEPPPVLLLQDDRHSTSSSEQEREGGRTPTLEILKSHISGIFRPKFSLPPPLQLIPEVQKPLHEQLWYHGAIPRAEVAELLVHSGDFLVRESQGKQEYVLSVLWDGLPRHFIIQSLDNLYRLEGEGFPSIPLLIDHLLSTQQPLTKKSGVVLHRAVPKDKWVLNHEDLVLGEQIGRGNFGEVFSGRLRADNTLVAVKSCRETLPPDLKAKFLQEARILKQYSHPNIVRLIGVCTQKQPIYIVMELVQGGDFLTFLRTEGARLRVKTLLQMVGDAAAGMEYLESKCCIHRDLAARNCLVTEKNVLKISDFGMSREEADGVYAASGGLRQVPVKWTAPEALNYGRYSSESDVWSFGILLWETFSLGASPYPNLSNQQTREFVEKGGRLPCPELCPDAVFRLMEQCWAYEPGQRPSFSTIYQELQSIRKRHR

[3] = biological target: Glycogen synthase kinase-3 beta (Homo sapiens) (UniProt P49841); experiment: Inhibition of GSK3B in human SKCO1 cells at 1 uM after 4 hrs using biotin labeled DIKPQNLLLDPDTAVLK probe by mass-spectrometric analysis relative to control
Chain of Glycogen synthase kinase-3 beta (Homo sapiens) (P49841 whole entry, looked up): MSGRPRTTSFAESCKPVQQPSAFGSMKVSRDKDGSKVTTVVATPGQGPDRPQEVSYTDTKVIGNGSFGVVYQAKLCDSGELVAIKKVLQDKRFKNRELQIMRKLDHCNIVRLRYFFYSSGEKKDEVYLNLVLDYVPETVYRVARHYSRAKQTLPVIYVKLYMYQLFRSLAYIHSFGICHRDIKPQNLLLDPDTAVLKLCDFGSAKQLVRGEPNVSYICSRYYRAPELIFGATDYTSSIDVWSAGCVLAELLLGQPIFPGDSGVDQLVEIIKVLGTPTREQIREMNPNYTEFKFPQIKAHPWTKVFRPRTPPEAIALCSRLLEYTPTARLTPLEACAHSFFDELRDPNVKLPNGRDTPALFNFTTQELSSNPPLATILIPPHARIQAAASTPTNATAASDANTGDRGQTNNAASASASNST

[4] = biological target: T2, Serine/threonine-protein kinase LATS1 (Homo sapiens) (UniProt O95835); experiment: Inhibition of LATS1 in human SKCO1 cells at 1 uM after 4 hrs using biotin labeled ALYATKTLR probe by mass-spectrometric analysis relative to control
T2 sequence (whole entry): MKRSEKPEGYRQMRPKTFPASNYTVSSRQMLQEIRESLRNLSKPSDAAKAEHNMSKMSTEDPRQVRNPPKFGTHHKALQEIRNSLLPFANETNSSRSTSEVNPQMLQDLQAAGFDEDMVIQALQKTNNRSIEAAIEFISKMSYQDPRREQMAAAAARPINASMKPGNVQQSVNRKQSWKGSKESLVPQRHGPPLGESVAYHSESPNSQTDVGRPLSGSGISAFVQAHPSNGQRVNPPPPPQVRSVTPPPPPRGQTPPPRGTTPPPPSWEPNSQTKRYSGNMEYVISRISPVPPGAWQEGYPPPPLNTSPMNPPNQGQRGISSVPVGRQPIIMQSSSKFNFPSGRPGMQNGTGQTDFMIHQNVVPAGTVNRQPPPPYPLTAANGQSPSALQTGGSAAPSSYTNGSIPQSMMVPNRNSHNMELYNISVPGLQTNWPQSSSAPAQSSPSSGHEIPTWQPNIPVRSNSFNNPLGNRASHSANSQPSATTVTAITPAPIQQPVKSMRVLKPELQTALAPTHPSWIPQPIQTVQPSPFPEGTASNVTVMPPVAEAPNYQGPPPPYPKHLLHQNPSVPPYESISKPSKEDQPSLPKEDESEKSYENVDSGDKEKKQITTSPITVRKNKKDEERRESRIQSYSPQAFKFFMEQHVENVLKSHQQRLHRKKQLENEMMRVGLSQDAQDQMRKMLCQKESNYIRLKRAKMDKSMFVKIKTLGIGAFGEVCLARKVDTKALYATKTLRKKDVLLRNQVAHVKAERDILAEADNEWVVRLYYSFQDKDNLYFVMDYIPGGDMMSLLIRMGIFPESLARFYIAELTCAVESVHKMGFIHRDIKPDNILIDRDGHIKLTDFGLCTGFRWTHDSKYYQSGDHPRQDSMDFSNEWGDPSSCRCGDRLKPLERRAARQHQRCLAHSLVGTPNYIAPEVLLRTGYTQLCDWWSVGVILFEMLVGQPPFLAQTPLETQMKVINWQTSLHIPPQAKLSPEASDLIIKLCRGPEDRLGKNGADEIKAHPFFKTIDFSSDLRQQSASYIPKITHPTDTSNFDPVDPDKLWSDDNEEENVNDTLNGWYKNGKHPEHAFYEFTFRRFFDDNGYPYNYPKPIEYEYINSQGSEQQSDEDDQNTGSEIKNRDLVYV

[5] = biological target: Dual specificity mitogen-activated protein kinase kinase 1 (Homo sapiens) (UniProt Q02750); experiment: Inhibition of MAP2K1 in human SKCO1 cells at 1 uM after 4 hrs using biotin labeled KLIHLEIKPAIR probe by mass-spectrometric analysis relative to control; details: pooled result: one value given for 2 cell lines, strains, targets or settings
Chain of Dual specificity mitogen-activated protein kinase kinase 1 (Homo sapiens) (Q02750 whole entry): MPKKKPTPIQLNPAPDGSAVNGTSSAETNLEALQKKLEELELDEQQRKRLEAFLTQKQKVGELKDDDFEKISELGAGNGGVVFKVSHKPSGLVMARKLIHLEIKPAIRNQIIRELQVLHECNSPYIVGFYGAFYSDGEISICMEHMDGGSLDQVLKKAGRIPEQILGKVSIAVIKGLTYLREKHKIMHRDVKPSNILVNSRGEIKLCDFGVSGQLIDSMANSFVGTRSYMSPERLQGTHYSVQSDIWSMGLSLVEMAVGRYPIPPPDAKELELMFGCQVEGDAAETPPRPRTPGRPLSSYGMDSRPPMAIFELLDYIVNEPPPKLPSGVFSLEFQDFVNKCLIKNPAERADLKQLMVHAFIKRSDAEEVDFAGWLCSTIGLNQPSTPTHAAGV

[6] = biological target: T3, Non-receptor tyrosine-protein kinase TNK1 (Homo sapiens) (UniProt Q13470); experiment: Inhibition of TNK1 in human SKCO1 cells at 1 uM after 4 hrs using biotin labeled SVPVAVKSLR probe by mass-spectrometric analysis relative to control
T3 sequence (whole entry): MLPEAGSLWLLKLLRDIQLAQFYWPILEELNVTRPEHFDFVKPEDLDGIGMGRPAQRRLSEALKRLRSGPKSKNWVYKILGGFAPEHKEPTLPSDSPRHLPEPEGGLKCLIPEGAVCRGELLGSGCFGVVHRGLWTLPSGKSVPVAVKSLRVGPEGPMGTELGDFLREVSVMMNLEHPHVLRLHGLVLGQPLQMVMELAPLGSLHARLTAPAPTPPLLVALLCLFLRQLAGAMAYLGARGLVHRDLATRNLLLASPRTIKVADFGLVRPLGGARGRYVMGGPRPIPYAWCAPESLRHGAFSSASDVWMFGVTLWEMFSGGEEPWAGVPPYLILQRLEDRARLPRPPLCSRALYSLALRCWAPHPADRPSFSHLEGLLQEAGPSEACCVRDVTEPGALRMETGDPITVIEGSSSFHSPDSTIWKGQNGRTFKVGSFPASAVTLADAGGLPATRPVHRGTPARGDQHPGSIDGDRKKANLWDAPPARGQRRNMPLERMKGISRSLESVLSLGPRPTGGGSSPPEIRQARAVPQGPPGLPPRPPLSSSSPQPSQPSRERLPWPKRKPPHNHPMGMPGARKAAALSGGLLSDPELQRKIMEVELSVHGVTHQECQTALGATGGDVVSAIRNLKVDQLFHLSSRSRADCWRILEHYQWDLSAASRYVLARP
Method in brief: (§1)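 Live SK-CO-1 cells exposed to compound at 1 μM or DMSO for 4 h (KiNativ). Lysates then labeled with lysine-reactive ATP/ADP-biotin probe, and probe-labeled kinase peptides quantified by mass spectrometry. Percent inhibition of probe-dependent recovery calculated relative to DMSO-treated cells.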

[7] = biological target: Serine/threonine-protein kinase 32C (Homo sapiens) (UniProt Q86UX6); experiment: Inhibition of YANK3 in human SKCO1 cells at 1 uM after 4 hrs using biotin labeled DVKPDNILLDER probe by mass-spectrometric analysis relative to control; method in brief: as §1
Chain of Serine/threonine-protein kinase 32C (Homo sapiens) (Q86UX6 whole entry): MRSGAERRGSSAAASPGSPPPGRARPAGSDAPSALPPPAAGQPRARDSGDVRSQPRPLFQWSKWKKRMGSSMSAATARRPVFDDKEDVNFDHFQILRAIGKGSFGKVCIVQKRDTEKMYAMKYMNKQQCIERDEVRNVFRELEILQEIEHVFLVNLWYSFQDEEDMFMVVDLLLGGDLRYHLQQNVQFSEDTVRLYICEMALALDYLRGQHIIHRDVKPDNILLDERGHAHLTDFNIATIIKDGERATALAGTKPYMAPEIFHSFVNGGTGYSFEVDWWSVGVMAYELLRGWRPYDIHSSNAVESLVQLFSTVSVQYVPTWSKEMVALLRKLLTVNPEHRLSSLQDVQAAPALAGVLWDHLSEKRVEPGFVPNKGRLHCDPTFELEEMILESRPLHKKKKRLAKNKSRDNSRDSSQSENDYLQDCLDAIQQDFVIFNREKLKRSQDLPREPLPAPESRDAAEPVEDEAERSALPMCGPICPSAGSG

SMILES | inhibition [1] | inhibition [2] | inhibition [3] | inhibition [4] | inhibition [5] | inhibition [6] | inhibition [7]
COc1cc(O)c2c(c1)/C=C/C[C@H](O)[C@H](O)C(=O)/C=C\C[C@H](C)OC2=O | 59.4% | 67.7% | 3% | 9.9% | 85.3% | 13.9% | -1.6%
C=CC(=O)Nc1ccccc1Oc1nc(Nc2cnn(CCOC)c2)ncc1Cl | 52.6% | 13.6% | 17% | 5.3% | 13.9% | 48.3% | 9.3%
C=CC(=O)Nc1ccccc1Nc1nc(Nc2ccc(N3CCN(C)CC3)cc2)ncc1Cl | 87.2% | 77.3% | -6.6% | 17.5% | 62.7% | 98.3% | -0.3%

From ChEMBL document CHEMBL4118021, “Studies of TAK1-centered polypharmacology with novel covalent TAK1 inhibitors” (Bioorg Med Chem, 2017)
